Bioassay records (PubChem BioAssay)
GalR3 antag = human GalR3 antagonism; HEK293 GalR3-CNG cAMP membrane potential fluorescence; galR3 body fused to GalR1 C-terminus; 0.44% of 360,000 active; AID 651719; O60755; inhibition, % at 3 µM;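 active means inhibition above the screen-wide average plus 3 SD, cut at about 13% in these data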;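 further: forskolin and galanin both at EC90 stimulate the cells; cAMP rise reported by CNG channel membrane potential dye signal; 0% = forskolin plus galanin with DMSO and 100% = forskolin alone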
TAAR1 ag = human TAAR1 agonism | Q96RJ0 | CHO RD-HGA16 TAAR1, Fluo-8 calcium fluorescence; vehicle wells 0%, saturating PEA agonist 100% | activation, % at 3 µM | 0.99% of 360,000 active | AID 624467;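 active means activation above the mean activation of all test compounds in the run plus 3 SD, cut at about 38% in these data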
Target sequence (Q96RJ0 whole entry, looked up): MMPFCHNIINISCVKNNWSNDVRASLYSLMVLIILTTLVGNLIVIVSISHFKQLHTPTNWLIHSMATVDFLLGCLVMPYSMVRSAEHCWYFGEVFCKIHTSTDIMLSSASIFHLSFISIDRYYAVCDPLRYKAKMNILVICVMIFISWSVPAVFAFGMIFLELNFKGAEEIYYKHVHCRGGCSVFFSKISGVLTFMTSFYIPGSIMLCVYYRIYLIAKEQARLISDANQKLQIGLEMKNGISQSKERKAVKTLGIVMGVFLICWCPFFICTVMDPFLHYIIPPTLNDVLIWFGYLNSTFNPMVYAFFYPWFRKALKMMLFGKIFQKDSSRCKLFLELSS
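Signal – calcium-sensitive Fluo-8 signal, excitation 470-495, emission 515-575 nm · System – RD-HGA16 (CHO) cells co-expressing Gα16 and hTAAR1 · Incubation – 17-24 h seeding, 75 min 37 °C dye, 30 min RT · Compound dosing – 3 µM single concentration · Repeats – no replicates (n 1)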
OX1R antag-1 = blocks the human orexin 1 receptor; O43613; OX1R-expressing cells, FRET antagonist read-out; inhibition, % at 6.6 µM; 1.8% of 330,000 active; AID 485270; in the data active means inhibition mostly above about 38%, no sharp cut-off; inactive means mostly below about 40%;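 further: 0% = agonist challenge alone and 100% = reference antagonist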
OX1R antag-2 = antagonists of human orexin 1 receptor; O43613; CHO/OX1R cells, Fluo-8 calcium fluorescence, orexin A; inhibition, % at 5 µM; 0.43% of 330,000 active; AID 434989;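 active means inhibition above its plate's threshold, mean inhibition of all tested compounds on the plate plus 3 SD, cut at about 37% in these data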;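 further: 0% = orexin A challenge wells and 100% = SB-334867-A antagonist wells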
TAAR1 antag = antagonists of human TAAR1. 1.5% of 360,000 active. CHO RD-HGA16 TAAR1, Fluo-8 calcium fluorescence, antagonist. inhibition, % at 3 µM;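 active means inhibition above a per-plate cutoff, the mean inhibition of test compounds on that plate plus 3 SD, cut at about 49% in these data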;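 further: 0% = DMSO plus EC80 beta-PEA response and 100% = DMSO alone without agonist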
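Test system – hTAAR1-expressing CHO RD-HGA16 cells, Gα16-coupled · Also added – β-PEA at EC80 concentration, post-compound challenge · Compound – 3 µM, single point · Incubation – dye loading 75 min at 37 °C, then 30 min room temperature · Measured by – Fluo-8 intracellular calcium dye fluorescence, real-time kinetic reads · Benchmarks – vehicle and agonist controls · Replicates – singlicate, one well per test compound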
CHO parental Ca = signal in parental CHO cells, OX1R antagonist counter-screen; 0.63% of 330,000 active; parental CHO-K1, ATP-induced calcium, Fluo-8 fluorescence; AID 463079; inhibition, % at 5.6 µM;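 active means inhibition above that plate's mean sample inhibition plus 3 SD, cut at about 26% in these data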;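 further: 0% = ATP-challenged DMSO wells and 100% = DMSO wells without ATP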
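test system = CHO parental line | reagent = ATP stimulus | measured by = intracellular calcium via Fluo-8 no-wash fluorescent dye | control set = ATP and no-ATP DMSO wells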
OX1R HTRF confirm = confirmation of human orexin 1 receptor antagonists, HTRF format; inhibition, % at 6.6 µM; 49% of 1,800 active; AID 492964; OX1R-expressing cells, HTRF antagonist assay; shares compounds with OX1R antag-1; in the data active means inhibition above about 55%;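 further: CHO cells expressing OX1R stimulated with orexin A at about EC80; 0% = agonist challenge alone and 100% = reference antagonist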
CHO-K1 HTRF cnt = counter-screen: parental CHO-K1 HTRF response; shares compounds with OX1R antag-1; parental CHO-K1 cells, HTRF counterscreen; 48% of 1,800 active; inhibition, % at 6.6 µM; in the data active means inhibition above about 17%;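 further: 0% = agonist challenge with vehicle and 100% = vehicle alone without agonist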
nonsel antag count = nonselective antagonism, TAAR1 counter-screen; counterscreen cell line, calcium fluorescence, antagonist mode; shares compounds with TAAR1 antag; inhibition, % at 3 µM; 77% of 2,400 active; AID 651780; in the data active means inhibition above about 22%;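 further: CHO-Ga16 host cells stimulated with ATP at an EC80 level; 0% = agonist EC80 plus vehicle and 100% = vehicle without agonist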
TAAR1 antag conf = confirmation of human TAAR1 antagonists | shares compounds with TAAR1 antag | TAAR1-expressing cells, fluorescence antagonist read-out | inhibition, % at 3 µM | 40% of 2,400 active | AID 651785; in the data active means inhibition above about 49%;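 further: CHO-Ga16 host cells challenged with agonist PEA near its EC80; 0% = agonist at EC80 plus vehicle and 100% = vehicle with no agonist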
Ga16 nonsel ag = nonselective Ga16 agonism, counter-screen; 18% of 2,400 active; activation, % at 3 µM; Ga16-expressing cells, calcium fluorescence, agonist counterscreen; shares compounds with TAAR1 antag; in the data active means activation above about 12%;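 further: 0% = vehicle wells and 100% = saturating stimulus response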
TAAR1 ag counter = counter-screen for human TAAR1 antagonists: TAAR1 agonists; activation, % at 3 µM; 2% of 2,400 active; hTAAR1 cell line, fluorescence activation, agonist mode; shares compounds with TAAR1 antag; in the data active means activation above about 37%;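 further: CHO cells stably expressing TAAR1 with calcium dye readout; 0% = DMSO vehicle and 100% = full agonist response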
GalR3 antag conf = confirmation of human galanin receptor 3 antagonists; shares compounds with GalR3 antag; HEK293 GalR3 CNG cAMP biosensor, membrane potential fluorescence; galR3 fused to GalR1 carboxy tail; challenged with forskolin and galanin at EC90; inhibition, % at 3 µM; 59% of 1,600 active;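 active means inhibition above the primary screen's cutoff, the mean inhibition of all screened compounds plus 3 SD, cut at about 13% in these data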;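 further: 0% = forskolin plus galanin and 100% = forskolin alone with DMSO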
CNG parental = acts as nonspecific agonist in parental HEK-CNG cells; shares compounds with GalR3 antag; HEK293-CNG parental cells, cAMP membrane potential fluorescence; normalised: DMSO wells 0%, forskolin wells 100%; activation, % at 3 µM; 10% of 1,600 active; AID 652268; in the data active means activation above about 1.3%
Numbers without * were called inactive; . = no result shown. This is a sample that favours compounds with a hit; in the whole collection about 4.3% have one here.

SMILES | GalR3 antag | TAAR1 ag | OX1R antag-1 | OX1R antag-2 | TAAR1 antag | CHO parental Ca | OX1R HTRF confirm | CHO-K1 HTRF cnt | GalR3 antag conf | CNG parental | others
O=C(O)CN1C(=O)CC(c2ccccc2)CC1=O | -1 | 1 | 15 | 5 | -12 | -1 | . | . | . | .
CN(CC(=O)Nc1cccc(F)c1)C(=O)c1ccc(C2SCCS2)cc1 | -4 | 2 | 12 | -1 | 13 | 12 | . | . | . | .
Cc1cc(C)c2nc(NNC(=O)c3cc(-c4cccs4)nc4ccccc34)sc2c1 | 2 | 16 | 15 | -22 | 56* | -13 | . | . | . | . | nonsel antag count=35*;TAAR1 antag conf=50*;Ga16 nonsel ag=11;TAAR1 ag counter=9
COCCCn1c(-c2cccc(Cl)c2)nc2c1c(=O)[nH]c(=O)n2Cc1ccccc1 | -7 | 2 | 10 | -42 | -50 | -26 | . | . | . | .
CC(=O)c1c(C)[nH]c(C(=O)Nc2cccc(S(=O)(=O)N(C)c3ccccc3)c2)c1C | -4 | 17 | 50 | 7 | 61* | -7 | . | . | . | . | nonsel antag count=44*;TAAR1 antag conf=66*;Ga16 nonsel ag=14*;TAAR1 ag counter=13
O=C(NN1C(=O)/C(=C/c2ccc(O)c([N+](=O)[O-])c2)SC1=S)c1ccccc1Cl | -4 | 9 | 112* | -29 | 9 | -15 | 55* | 17* | . | .
Cc1nc(-c2ccc(C(=O)Nc3cccc(Br)c3)cc2)cs1 | 98* | 15 | 88* | 11 | 24 | -3 | 54 | 4 | 102* | 0
O=c1[nH]c2cc(NCCO)c([N+](=O)[O-])cc2[nH]1 | 21* | 3 | 166* | -3 | -1 | 0 | 66* | 88* | 33* | 2.8*
COc1ccc(C(=O)Oc2cccc(Nc3ncnc4ccccc34)c2)cc1OC | -3 | 12 | 84* | 14 | 69* | 3 | 50 | 11 | . | . | nonsel antag count=43*;TAAR1 antag conf=54*;Ga16 nonsel ag=12*;TAAR1 ag counter=5
COC(=O)c1cc2ccccn2c2c(C(=O)OC)c(C(=O)OC)cc1-2 | 0 | 21 | 94* | -15 | 62* | -14 | 39 | 25* | . | . | nonsel antag count=28*;TAAR1 antag conf=49*;Ga16 nonsel ag=9;TAAR1 ag counter=11
Nc1cc(S(=O)(=O)N2CCOCC2)ccc1Oc1cccc(Br)c1 | -5 | 3 | . | . | 3 | . | . | . | . | .
Cc1[nH]ccc2cc3nc4ccccc4c3cc12 | -2 | 1 | . | . | -8 | . | . | . | . | .
COc1ccc(Cl)cc1NC(=O)Nc1ccccc1SC | . | 5 | 23 | -3 | 19 | 2 | . | . | 11 | 0
CC(=O)c1ccc(Nc2nc(-c3ccccc3)nc3ccccc23)cc1 | -9 | 3 | . | . | 24 | . | . | . | . | .
Cc1cc2c(ccc3c2no[n+]3[O-])nn1 | 14* | -1 | 166* | -10 | -3 | -6 | 51 | 76* | 13* | 0
